{"source": "ChEMBL document CHEMBL3414528", "about": "“Novel naftopidil-related derivatives and their biological effects as alpha1-adrenoceptors antagonists and antiproliferative agents” (Eur J Med Chem, 2015)", "key": {"LNCaP": {"system": "LNCaP", "experiment": "Cytotoxicity against human LNCAP cells after 48 hrs by WST-8 assay", "format": "functional, cell-based"}, "Rattus norvegicus": {"organism": "Rattus norvegicus", "experiment": "Selectivity ratio for Sprague-Dawley rat thoracic aorta adrenergic alpha-1D receptor to Sprague-Dawley rat spleen adrenergic alpha-1B receptor", "format": "tissue-based"}, "DU-145": {"system": "DU-145", "experiment": "Cytotoxicity against human DU145 cells after 48 hrs by WST-8 assay", "format": "functional, cell-based", "conditions": "DU-145, 48 h"}, "[1]": {"molecular_target": "T1, Alpha-1A adrenergic receptor (Rattus norvegicus, UniProt P43140)", "T1 sequence (P43140 whole entry)": "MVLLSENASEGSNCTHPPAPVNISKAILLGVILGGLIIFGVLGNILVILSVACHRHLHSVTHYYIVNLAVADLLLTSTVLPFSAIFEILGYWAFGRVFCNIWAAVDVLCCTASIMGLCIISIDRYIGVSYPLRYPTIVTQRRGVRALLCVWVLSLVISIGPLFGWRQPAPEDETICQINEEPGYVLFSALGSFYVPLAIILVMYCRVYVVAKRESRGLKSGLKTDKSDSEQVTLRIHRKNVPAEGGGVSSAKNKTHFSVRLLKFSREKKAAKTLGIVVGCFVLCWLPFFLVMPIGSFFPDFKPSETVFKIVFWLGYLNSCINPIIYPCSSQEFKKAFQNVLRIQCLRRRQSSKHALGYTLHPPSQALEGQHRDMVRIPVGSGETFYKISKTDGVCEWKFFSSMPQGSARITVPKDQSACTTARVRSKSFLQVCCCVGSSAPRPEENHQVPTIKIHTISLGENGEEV", "experiment": "Antagonist activity at Sprague-Dawley rat prostatic vas deferens adrenergic alpha-1A receptor after 20 mins", "conditions": "read-out: pA2 (converted)", "procedure,_shortened": "(§1)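 Isolated rat tissues (prostatic vas deferens, spleen, thoracic aorta) contracted with cumulative norepinephrine; concentration-response curves recorded in presence of increasing antagonist concentrations, antagonism read as rightward curve shift. Mean ± SEM of five to eight separate experiments.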"}, "PC-3 [2]": {"system": "PC-3", "experiment": "Inhibition of norepinephrine-induced cell proliferation in human PC3 cells at 1.5 to 100 uM by WST-8 assay", "format": "functional, cell-based", "procedure,_shortened": "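PC-3 cells treated with compound at 100, 75, 50, 25, 12.5, 6.25, 3.0 and 1.5 μM alone or together with norepinephrine (20 or 50 μM); viability by WST-8. Mean ± SEM, two-way ANOVA with post-hoc tests.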"}, "[3]": {"experiment": "Cell cycle arrest in human PC3 cells assessed as accumulation at G2/M phase at 30 uM after 24 hrs by propidium iodide staining-based flow cytometry (reference value: 33.04%)", "format": "functional", "conditions": "PC-3", "procedure,_shortened": "(§2)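 PC-3 cells given compound at 5, 10, 15, 20 or 30 μM, or 0.1% DMSO vehicle, for 24 h; stained with propidium iodide and analysed by flow cytometry for G0/G1, S and G2/M fractions.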"}, "PC-3 [4]": {"system": "PC-3", "experiment": "Induction of apoptosis in human PC3 cells assessed as early apoptotic cells at 10 uM after 24 hrs by annexin V/propidium iodide staining-based flow cytometry (reference value: 5.7%)", "format": "functional", "procedure,_shortened": "(§3)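 Phosphatidylserine exposure in PC-3 cells after 24 h at 0, 5, 10, 20 or 30 μM, by Alexa Fluor 488 annexin V/PI double staining and flow cytometry; early apoptotic = AV+/PI−, late apoptotic or dead = AV+/PI+.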"}, "[5]": {"experiment": "Cell cycle arrest in human PC3 cells assessed as accumulation at G2/M phase at 15 uM after 24 hrs by propidium iodide staining-based flow cytometry (reference value: 33.04%)", "format": "functional", "conditions": "PC-3", "procedure,_shortened": "as §2"}, "[6]": {"experiment": "Cell cycle arrest in human PC3 cells assessed as accumulation at G0/G1 phase at 20 uM after 24 hrs by propidium iodide staining-based flow cytometry (reference value: 39.20%)", "format": "functional", "conditions": "PC-3", "procedure,_shortened": "as §2"}, "[7]": {"experiment": "Cell cycle arrest in human PC3 cells assessed as accumulation at S phase at 5 uM after 24 hrs by propidium iodide staining-based flow cytometry (reference value: 27.26%)", "format": "functional", "conditions": "PC-3", "procedure,_shortened": "as §2"}, "[8]": {"experiment": "Cell cycle arrest in human PC3 cells assessed as accumulation at S phase at 20 uM after 24 hrs by propidium iodide staining-based flow cytometry (reference value: 27.26%)", "format": "functional", "conditions": "PC-3", "procedure,_shortened": "as §2"}, "[9]": {"experiment": "Cell cycle arrest in human PC3 cells assessed as accumulation at G0/G1 phase at 5 uM after 24 hrs by propidium iodide staining-based flow cytometry (reference value: 39.20%)", "format": "functional", "conditions": "PC-3", "procedure,_shortened": "as §2"}, "PC-3 [10]": {"system": "PC-3", "experiment": "Induction of apoptosis in human PC3 cells assessed as early apoptotic cells at 30 uM after 24 hrs by annexin V/propidium iodide staining-based flow cytometry (reference value: 5.7%)", "format": "functional", "procedure,_shortened": "as §3"}, "PC-3 [11]": {"system": "PC-3", "experiment": "Induction of apoptosis in human PC3 cells assessed as total apoptotic cells at 20 uM after 24 hrs by annexin V/propidium iodide staining-based flow cytometry", "format": "functional", "procedure,_shortened": "as §3"}, "PC-3 [12]": {"system": "PC-3", "experiment": "Induction of apoptosis in human PC3 cells assessed as total apoptotic cells at 5 uM after 24 hrs by annexin V/propidium iodide staining-based flow cytometry", "format": "functional", "procedure,_shortened": "as §3"}, "[13]": {"experiment": "Cell cycle arrest in human PC3 cells assessed as accumulation at G2/M phase at 5 uM after 24 hrs by propidium iodide staining-based flow cytometry (reference value: 33.04%)", "format": "functional", "conditions": "PC-3", "procedure,_shortened": "as §2"}, "[14]": {"molecular_target": "T2, Alpha-1D adrenergic receptor (Rattus norvegicus, UniProt P23944)", "T2 sequence (P23944 whole entry)": "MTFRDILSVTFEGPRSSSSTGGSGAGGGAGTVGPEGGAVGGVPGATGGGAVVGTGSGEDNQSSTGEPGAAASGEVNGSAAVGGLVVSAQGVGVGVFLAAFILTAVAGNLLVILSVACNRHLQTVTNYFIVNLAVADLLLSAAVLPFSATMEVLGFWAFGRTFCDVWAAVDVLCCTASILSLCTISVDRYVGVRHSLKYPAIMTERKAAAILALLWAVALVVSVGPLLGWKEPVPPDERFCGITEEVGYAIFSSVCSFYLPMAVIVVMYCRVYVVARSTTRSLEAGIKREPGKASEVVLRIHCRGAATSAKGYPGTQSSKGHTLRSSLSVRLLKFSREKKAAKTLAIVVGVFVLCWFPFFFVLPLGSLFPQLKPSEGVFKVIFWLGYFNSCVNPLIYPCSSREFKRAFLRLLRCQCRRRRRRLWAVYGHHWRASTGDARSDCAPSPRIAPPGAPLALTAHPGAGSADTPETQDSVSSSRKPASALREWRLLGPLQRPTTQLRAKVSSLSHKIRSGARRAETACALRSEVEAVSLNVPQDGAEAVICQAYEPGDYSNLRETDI", "experiment": "Antagonist activity at Sprague-Dawley rat thoracic aorta adrenergic alpha-1D receptor after 20 mins", "conditions": "read-out: pA2 (converted)", "procedure,_shortened": "as §1"}, "PC-3 [15]": {"system": "PC-3", "experiment": "Induction of apoptosis in human PC3 cells assessed as total apoptotic cells at 30 uM after 24 hrs by annexin V/propidium iodide staining-based flow cytometry", "format": "functional", "procedure,_shortened": "as §3"}, "PC-3 [16]": {"system": "PC-3", "experiment": "Induction of apoptosis in human PC3 cells assessed as late apoptotic cells at 20 uM after 24 hrs by annexin V/propidium iodide staining-based flow cytometry (reference value: 2.1%)", "format": "functional", "procedure,_shortened": "as §3"}}, "note": "Calls of active or inactive are those of the source. No cut-off for these calls is given here.", "data": [{"molecule": "COc1ccccc1N1CCN(CCCNC(=O)c2cc3ccccc3n2Cc2ccccc2)CC1", "values": [{"measurement": "IC50", "setting": "LNCaP", "result": 25.5, "unit": "µM"}, {"measurement": "Ratio", "setting": "Rattus norvegicus", "result": 47.9}, {"measurement": "IC50", "setting": "DU-145", "result": 33.3, "unit": "µM"}, {"measurement": "Kb", "setting": "[1]", "result": 0.00741, "unit": "µM"}, {"measurement": "inhibition", "setting": "PC-3 [2]", "result": "Active"}, {"measurement": "Activity", "setting": "[3]", "result": 41.7, "unit": "%"}, {"measurement": "Activity", "setting": "PC-3 [4]", "result": 41.9, "unit": "%"}, {"measurement": "Activity", "setting": "[5]", "result": 14.9, "unit": "%"}, {"measurement": "Activity", "setting": "[6]", "result": 61.6, "unit": "%"}, {"measurement": "Activity", "setting": "[7]", "result": 23.7, "unit": "%"}, {"measurement": "Activity", "setting": "[8]", "result": 22.2, "unit": "%"}, {"measurement": "Activity", "setting": "[9]", "result": 42.8, "unit": "%"}, {"measurement": "Activity", "setting": "PC-3 [10]", "result": 50.4, "unit": "%"}, {"measurement": "Activity", "setting": "PC-3 [11]", "result": 62.7, "unit": "%"}, {"measurement": "Activity", "setting": "PC-3 [12]", "result": 23.7, "unit": "%"}, {"measurement": "Activity", "setting": "[13]", "result": 33.5, "unit": "%"}, {"measurement": "Kb", "setting": "[14]", "result": 0.00275, "unit": "µM"}, {"measurement": "Activity", "setting": "PC-3 [15]", "result": 83, "unit": "%"}, {"measurement": "Activity", "setting": "PC-3 [16]", "result": 17.8, "unit": "%"}]}]}
